Experimental data as given in PubChem BioAssay AID1656 (Sanford-Burnham Center for Chemical Genomics, 2009).
The campaign covered roughly 240,000 compounds. About 950 (0.4%) were called active.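 How the source made its calls: active means lipid droplet intensity inhibited by at least 50%, with more than 500 cells counted; inconclusive means wells with under 300 cells, treated as cytotoxic; inactive means the rest.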 The full list was thinned out, with actives kept by preference.

Assay: inhibitors of hepatocyte lipid droplet formation, primary screen, imaging, high-throughput imaging, BODIPY stain (AID 1656);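 on cell count: cells counted across two imaged fields per well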
Conditions: AML12 mouse hepatocytes, oleate lipid droplets, at 6.5 µM; cell count: measured here: cell count, cytotoxicity flag; inhibition: stronger effect = higher value
In short: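 Technique: fluorescence imaging, 20x objective, two fields per well / Assay system: AML12 hepatocytes (mouse) / Measure: % inhibition of lipid droplet signal / Doses: 6.5 µM single-point dosing / Incubation: overnight exposure / Reagent: 100 µM oleic acid challenge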
With `COc1ccc(C(=O)N2CCCCC2C(=O)Nc2ccc(-n3nc(C)cc3C)cc2)o1` (configuration not stated) the cell count was 694 cells and the inhibition was -12.1% (inactive).
For `CCOc1cc(NC(=O)Nc2ccccc2)c(OCC)cc1NC(=O)CC`, the cell count was 783 cells and the inhibition was 4.2% (inactive).
For `COCn1c(C(O)c2ccccc2)cc2ccccc21` (configuration not stated), the cell count was 813 cells and the inhibition was -9.2% (inactive).
In the case of `CCOC(=O)N1CCN(C(=O)c2ccc3c(=O)n(CCc4ccc(OC)c(OC)c4)c(=O)[nH]c3c2)CC1`, the cell count is reported as 684 cells and the inhibition is reported as 16.5% (inactive).
For `Cc1cc(C(=O)Cn2cnc3cc([N+](=O)[O-])ccc3c2=O)c(C)n1CC1CCCO1` (configuration not stated), the cell count was 680 cells and the inhibition was -0.6% (inactive).
For `CCn1cc(CN2CCN(CC(C)(C)C)C(CCO)C2)c2ccccc21` (configuration not stated), the cell count was 814 cells and the inhibition was 5.1% (inactive).
With `Cc1c2cnn(CC(=O)NCCCN3CC(C)CC(C)C3)c(=O)c2c(C)n1Cc1ccc(Cl)cc1` (configuration not stated) the cell count was 643 cells and the inhibition was -27.4% (inactive).
In the case of `COc1cc(/C=N/NC(=O)Nc2ccccc2)ccc1OCCOc1ccccc1C`, the cell count is reported as 674 cells and the inhibition is reported as 94.6% (active).
In the case of `CCC(C)(C)NC(=O)C(c1ccc(OC)cc1)N(C(=O)CCC(=O)Nc1cc(C)on1)c1ccc(OC)cc1OC` (configuration not stated), the cell count is reported as 774 cells and the inhibition is reported as 2.5% (inactive).
For `CCc1cccc(NC(=O)CCCN2C(=O)C(c3ccccc3)Oc3cccnc32)c1` (configuration not stated), the cell count was 663 cells and the inhibition was -3.4% (inactive).
With `CCCCN1C(=O)/C(=C/C=C2/C=Cc3ccccc3N2CC)SC1=S` the cell count was 734 cells and the inhibition was 56.1% (active).
For `OC(c1nnc(-c2ccccc2)o1)c1cccs1` (configuration not stated), the cell count was 773 cells and the inhibition was 16.7% (inactive).
For `CCOC(=O)CC1C(=O)NCCN1c1nc2c(C)cccn2c(=O)c1/C=C1\SC(=S)N(C(C)CC)C1=O` (configuration not stated), the cell count was 696 cells and the inhibition was 36.8% (inactive).
In the case of `O=C(Nc1ccccc1C(=O)Nc1ccncc1)c1ccc([N+](=O)[O-])cc1`, the cell count is reported as 805 cells and the inhibition is reported as 10.9% (inactive).
For `O=C(c1ccccc1)N1CCC(CC2CC(c3ccc(Cl)cc3)=NO2)(C(=O)NCC2CCCCC2)CC1` (configuration not stated), the cell count was 817 cells and the inhibition was -15.1% (inactive).
In the case of `Cn1c(=O)[nH]c(=O)c2c1nc(N1CCN(C(c3ccccc3)c3ccccc3)CC1)n2CCO`, the cell count is reported as 768 cells and the inhibition is reported as 60.3% (active).
In the case of `COc1ccc(NC(=O)NCCN2CCN(c3ccc(C)cc3)CC2)c(Cl)c1`, the cell count is reported as 800 cells and the inhibition is reported as -0.4% (inactive).
For `COc1ccc(N(Cc2cc3ccc(C)cc3[nH]c2=O)S(=O)(=O)c2ccccc2)cc1`, the cell count was 764 cells and the inhibition was -6.7% (inactive).
For `CCOc1ccccc1NC(=S)N1CCN(c2cccc(C)c2C)CC1`, the cell count was 777 cells and the inhibition was -21% (inactive).
In the case of `COc1cc2c(cc1OC)CN(C(=O)c1cc(S(=O)(=O)N3CCCCC3)ccc1Cl)CC2`, the cell count is reported as 813 cells and the inhibition is reported as -18.7% (inactive).
With `CCCc1ccc(-c2csc(NC(=O)Cc3cccs3)n2)cc1` the cell count was 774 cells and the inhibition was 71% (active).
